In ChEMBL document CHEMBL4396879, “Conjugation of Short Peptides to Dibenzodiazepinone-Type Muscarinic Acetylcholine Receptor Ligands Determines M2R Selectivity” (J Med Chem, 2019):

Tests used:
[1] = target: Muscarinic acetylcholine receptor M2 and M4 (Homo sapiens) (UniProt P08173+P08172); assay: Selectivity ratio of Ki for human muscarinic M4 receptor expressed in CHO-K9 cells to Ki for human muscarinic M2 receptor expressed in CHO-K9 cells; assay type: cell-based
How it was run: (§1)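 Ratio of mean Ki values. Each Ki came from an individual [3H]NMS competition experiment at the given CHO-hMxR subtype, converting IC50 to Ki by Cheng-Prusoff before averaging.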

[2] = target: T1, Muscarinic acetylcholine receptor M2 (Homo sapiens, UniProt P08172); assay: Displacement of [3H]-NMS from human muscarinic M2 receptor expressed in CHO-K9 cells after 3 hrs by microbeta2 scintillation counting method; assay type: cell-based
T1 sequence (P08172 whole entry): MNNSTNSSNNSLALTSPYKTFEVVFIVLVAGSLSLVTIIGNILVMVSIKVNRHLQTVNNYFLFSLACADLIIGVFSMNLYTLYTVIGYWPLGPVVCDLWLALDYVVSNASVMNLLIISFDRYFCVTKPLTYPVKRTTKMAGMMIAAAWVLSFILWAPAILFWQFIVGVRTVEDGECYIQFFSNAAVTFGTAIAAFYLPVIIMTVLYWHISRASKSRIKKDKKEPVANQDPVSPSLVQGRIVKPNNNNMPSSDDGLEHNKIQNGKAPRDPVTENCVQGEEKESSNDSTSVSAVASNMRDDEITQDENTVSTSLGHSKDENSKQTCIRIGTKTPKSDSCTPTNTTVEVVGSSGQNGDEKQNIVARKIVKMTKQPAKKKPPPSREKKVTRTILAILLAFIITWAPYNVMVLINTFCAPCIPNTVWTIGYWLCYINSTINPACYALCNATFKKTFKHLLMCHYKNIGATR
How it was run: (§2)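 [3H]NMS competition binding on intact CHO-hMxR cells in L15 medium with 1% BSA, 3 h at 22 ± 1 °C with gentle shaking. [3H]NMS was 0.2 nM (M1, M2, M3), 0.1 nM (M4) or 0.3 nM (M5). […] Cells were lysed in urea/acetic acid/Triton and counted by liquid scintillation. Ki from Cheng-Prusoff. Triplicates, ≥3 experiments.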

[3] = target: T2, Muscarinic acetylcholine receptor M5 (Homo sapiens, UniProt P08912); assay: Displacement of [3H]-NMS from human muscarinic M5 receptor expressed in CHO-K9 cells after 3 hrs by microbeta2 scintillation counting method; assay type: cell-based; how it was run: as §2
T2 sequence (P08912 whole entry): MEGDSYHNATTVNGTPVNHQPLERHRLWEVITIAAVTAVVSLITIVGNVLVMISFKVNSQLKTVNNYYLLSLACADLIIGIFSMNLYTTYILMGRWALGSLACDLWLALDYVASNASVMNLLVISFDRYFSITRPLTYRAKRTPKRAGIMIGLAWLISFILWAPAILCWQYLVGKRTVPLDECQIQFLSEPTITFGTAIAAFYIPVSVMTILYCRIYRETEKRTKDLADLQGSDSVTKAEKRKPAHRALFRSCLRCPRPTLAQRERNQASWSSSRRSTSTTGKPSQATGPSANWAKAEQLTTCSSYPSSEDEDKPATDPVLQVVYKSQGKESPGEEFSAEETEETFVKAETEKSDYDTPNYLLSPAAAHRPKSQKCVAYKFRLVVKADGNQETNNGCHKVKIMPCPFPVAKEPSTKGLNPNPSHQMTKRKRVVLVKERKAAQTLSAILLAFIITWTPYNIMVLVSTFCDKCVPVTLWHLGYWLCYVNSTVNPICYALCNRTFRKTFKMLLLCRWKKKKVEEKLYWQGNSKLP

[4] = target: T1, Muscarinic acetylcholine receptor M2; assay: (§3) Antagonist activity at human muscarinic M2 receptor expressed in HEK293 cells co-expressing HA-Galphaq/i5 assessed as inhibition of carbachol-induced IP1 accumulation pre-incubated for 30 mins followed by carbachol addition and measured after 1 hr by HTRF assay; assay type: functional, cell-based
How it was run: (§4)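 HEK-293 cells transiently cotransfected (receptor plus HA-tagged Gαqi5), detached after 1 day and seeded at 10,000 cells/well for 24 h at 37 °C. Duplicates.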

[5] = target: T3, Muscarinic acetylcholine receptor M2 (Homo sapiens) (UniProt P08172); assay: as §3; assay type: functional, cell-based; how it was run: as §4
T3 sequence (whole entry): T1 sequence (P08172 whole entry)

[6] = target: T1, Muscarinic acetylcholine receptor M2; assay: Competitive displacement of [3H]-NMS from human muscarinic M2 receptor expressed in CHO-K9 cells using 0.2 nM [3H]-NMS after 3 hrs by microbeta2 scintillation counting method; assay type: cell-based
How it was run: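 Intact CHO-hM2R cells (90-100% confluent) incubated 3 h at 22 ± 1 °C in L15 medium with 1% BSA and 0.2 nM [3H]NMS. […] Cells were lysed in urea/acetic acid/Triton-X-100 and radioactivity was counted. Ki via Cheng-Prusoff.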

[7] = target: T3, Muscarinic acetylcholine receptor M2 (Homo sapiens); assay: Competitive displacement of [3H]-NMS from human muscarinic M2 receptor expressed in CHO-K9 cells using 2 nM [3H]-NMS after 3 hrs by microbeta2 scintillation counting method relative to control; assay type: cell-based
How it was run: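 Intact CHO-hM2R cells incubated at 22 °C with a high [3H]NMS concentration (2 nM). […] Curves were fitted by four-parameter logistic fits. Mean ± SEM from ≥4 experiments in triplicate.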

[8] = target: Muscarinic acetylcholine receptor M3 (Homo sapiens, UniProt P20309); assay: Displacement of [3H]-NMS from human muscarinic M3 receptor expressed in CHO-K9 cells after 3 hrs by microbeta2 scintillation counting method; assay type: cell-based; how it was run: as §2
Chain of Muscarinic acetylcholine receptor M3 (P20309 whole entry): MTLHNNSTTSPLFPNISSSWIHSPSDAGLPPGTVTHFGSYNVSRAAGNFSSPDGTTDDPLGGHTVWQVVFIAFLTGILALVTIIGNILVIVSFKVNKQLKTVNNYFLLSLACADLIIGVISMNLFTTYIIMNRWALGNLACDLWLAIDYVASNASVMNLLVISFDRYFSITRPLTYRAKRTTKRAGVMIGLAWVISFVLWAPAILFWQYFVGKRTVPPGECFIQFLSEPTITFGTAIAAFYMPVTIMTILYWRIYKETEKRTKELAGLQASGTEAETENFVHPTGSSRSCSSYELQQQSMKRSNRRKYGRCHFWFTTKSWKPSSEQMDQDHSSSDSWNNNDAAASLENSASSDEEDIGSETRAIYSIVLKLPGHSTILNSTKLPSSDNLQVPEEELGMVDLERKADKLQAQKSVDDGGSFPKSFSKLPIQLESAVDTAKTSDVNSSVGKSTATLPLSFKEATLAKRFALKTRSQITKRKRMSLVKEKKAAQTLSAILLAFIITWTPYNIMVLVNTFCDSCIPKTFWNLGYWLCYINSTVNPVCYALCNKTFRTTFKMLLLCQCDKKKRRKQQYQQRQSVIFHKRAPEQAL

[9] = target: Muscarinic acetylcholine receptors; M2 & M3 (Homo sapiens) (UniProt P20309+P08172); assay: Selectivity ratio of Ki for human muscarinic M3 receptor expressed in CHO-K9 cells to Ki for human muscarinic M2 receptor expressed in CHO-K9 cells; assay type: cell-based; how it was run: as §1
[10] = target: Muscarinic acetylcholine receptor M2 and M5 (Homo sapiens) (UniProt P08172+P08912); assay: Selectivity ratio of Ki for human muscarinic M5 receptor expressed in CHO-K9 cells to Ki for human muscarinic M2 receptor expressed in CHO-K9 cells; assay type: cell-based; how it was run: as §1
[11] = target: Muscarinic acetylcholine receptors; M1 & M2 (Homo sapiens) (UniProt P11229+P08172); assay: Selectivity ratio of Ki for human muscarinic M1 receptor expressed in CHO-K9 cells to Ki for human muscarinic M2 receptor expressed in CHO-K9 cells; assay type: cell-based; how it was run: as §1
[12] = target: T4, Muscarinic acetylcholine receptor M1 (Homo sapiens, UniProt P11229); assay: Displacement of [3H]-NMS from human muscarinic M1 receptor expressed in CHO-K9 cells after 3 hrs by microbeta2 scintillation counting method; assay type: cell-based; how it was run: as §2
T4 sequence (P11229 whole entry): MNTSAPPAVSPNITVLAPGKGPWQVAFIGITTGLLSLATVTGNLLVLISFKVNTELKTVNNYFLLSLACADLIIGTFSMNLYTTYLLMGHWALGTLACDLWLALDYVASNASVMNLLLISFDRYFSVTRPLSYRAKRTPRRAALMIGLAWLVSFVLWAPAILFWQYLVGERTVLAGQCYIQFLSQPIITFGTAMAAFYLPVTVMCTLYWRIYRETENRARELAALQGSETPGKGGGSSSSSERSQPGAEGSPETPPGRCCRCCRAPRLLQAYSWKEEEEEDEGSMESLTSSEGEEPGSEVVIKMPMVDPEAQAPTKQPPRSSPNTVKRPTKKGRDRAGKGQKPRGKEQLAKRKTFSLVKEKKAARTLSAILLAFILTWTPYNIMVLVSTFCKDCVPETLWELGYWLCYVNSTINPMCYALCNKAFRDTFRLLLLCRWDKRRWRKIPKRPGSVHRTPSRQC

Ratio Ki [1] | Ki [2] | Ki [3] | IC50 [4] | inhibition [5] | IC50 [6] | Ki [6] | Activity [7] | Ki [8] | Ratio Ki [9] | Ratio Ki [10] | Ratio Ki [11] | Ki [12] | Compound
40 | 0.0631 nM | 295 nM | 10.5 nM | Dose-dependent effect | 0.191 nM | 0.0631 nM | > 95% | 110 nM | 1800 | 4900 | 45 | 2.29 nM | CC(=O)N[C@@H](CCCCN)C(=O)N[C@@H](C)C(=O)N[C@@H](CCCNC(=N)N)C(=O)NCCN1CCN(CCCCC2CCN(CC(=O)N3c4ccccc4NC(=O)c4ccccc43)CC2)CC1
60 | 1.07 nM | 427 nM | 93.3 nM | Dose-dependent effect | 3.31 nM | 1.07 nM | > 95% | 6760 nM | 6500 | 400 | 49 | 41.7 nM | CC(=O)N[C@@H](CCCCN)C(=O)N[C@@H](CCCNC(=N)N)C(=O)NCCCCC1CCN(CC(=O)N2c3ccccc3NC(=O)c3ccccc32)CC1
